pIC50, pKd: −log10 of the molar value. The source made the active and inactive calls.
How the values were obtained:
[1] = biological target: T1, Proteasome Macropain subunit MB1 (Homo sapiens) (UniProt P28074); assay: Binding affinity to immobilized human 20S proteasome beta 5 subunit assessed as association rate constant by SPR analysis
T1 sequence (whole entry): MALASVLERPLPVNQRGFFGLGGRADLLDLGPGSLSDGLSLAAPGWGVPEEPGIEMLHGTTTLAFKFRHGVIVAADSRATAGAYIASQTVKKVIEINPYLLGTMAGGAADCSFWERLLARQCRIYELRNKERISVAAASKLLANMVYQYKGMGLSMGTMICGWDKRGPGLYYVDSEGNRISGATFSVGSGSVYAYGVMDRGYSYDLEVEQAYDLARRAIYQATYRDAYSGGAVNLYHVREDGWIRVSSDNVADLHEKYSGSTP
Outline: (§1)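 Purified human constitutive 20S proteasome was immobilised on a CM5 chip. Analyte was a 2-fold series from 25 to 1.56 µM in running buffer (10 mM phosphate, 2.7 mM KCl, 137 mM NaCl, 0.05% P20, 5% DMSO, pH 7.4). Flow was 30 µL/min, with 60 s association and 60 s dissociation. Responses were normalised by molecular weight, and kon/koff came from a 1:1 binding fit.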

[2] = biological target: T1, Proteasome Macropain subunit MB1 (Homo sapiens); assay: Covalent binding affinity to human 20S proteasome beta5 subunit assessed as hemi-ketal formation using H2O-MeOH as mobile phase by HPLC analysis
A-375 = assay: Cytotoxicity against human A-375 cells assessed as reduction in cell viability after 72 hrs by Cell Titer-Glo assay; format: functional, cell-based; conditions: A-375, 72 h
Outline: (§2)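 Cells were cultured in their respective media with 10% FBS, seeded from log phase at 1000 cells/well, and given compound after 18–24 h. After 72 h, an equal volume of CellTiter-Glo reagent was added and luminescence was read at 37 °C. IC50 came from dose-response curve fits; values are mean ± SD of three independent experiments, each in biological triplicate.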

[3] = biological target: T1, Proteasome Macropain subunit MB1 (Homo sapiens); assay: Covalent binding affinity to human 20S proteasome beta5 subunit assessed as compound-tryptic digest TTTLAFKFR peptide adduct formation at 10 uM incubated for 2 hrs measured after overnight incubation with trypsin by LC-MS/MS analysis
Outline: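 Purified human 20S proteasome (4 nM) was incubated with 10 μM inhibitor for 2 h at room temperature, then quenched and denatured with acetonitrile. Trypsin (1:50) digestion ran overnight at 37 °C, followed by C18 desalting. Nano-LC-MS/MS used a 0.1% formic acid water/acetonitrile gradient. Adducts were searched against UniProt at ±10 ppm precursor and ±0.02 Da fragment tolerance, allowing 2 missed cleavages.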

[4] = biological target: T1, Proteasome Macropain subunit MB1 (Homo sapiens); assay: Inhibition of chymotrypsin-like activity of human 20S proteasome beta5 subunit at 50 uM using Suc-LLVY-Glo as substrate incubated for 2 hrs followed by substrate addition and measured for 10 mins by bioluminescent assay relative to control; conditions: time 130.0 min
Outline: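 Human constitutive 20S proteasome (1 µg/mL) was incubated with compound for 2 h at 25 °C in 10 mM HEPES pH 7.6 with 1% DMSO final. Suc-LLVY-Glo substrate was then added, and luminescence was read over 10 min. Inhibition rate was calculated against the uninhibited signal.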

HeLa = assay: Cytotoxicity against human HeLa cells assessed as reduction in cell viability after 72 hrs by Cell Titer-Glo assay; format: functional, cell-based; outline: as §2
[5] = AUC(0 to t) in Sprague-Dawley rat at 5 mg/kg, iv measured up to 48 hrs by LC-MS/MS analysis; format: ADME, organism-based; design: route intravenous, dose 5 mg/kg, time <=48; conditions: in vivo
Outline: (§3)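 Male Sprague-Dawley rats, three per group, fasted 12 h, then given a single intravenous dose of 5 mg/kg in 8% ethanol, 2% Tween 80 and 90% sterile water. Blood was drawn from the venous plexus at the inner canthus into heparin tubes at 5, 15 and 30 min and at 1, 2, 4, 8, 24, 32 and 48 h. Plasma was quantified by LC-MS/MS against an internal standard.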

HCT-116 [6] = assay: Cell cycle arrest in human HCT-116 cells assessed as accumulation at G1 phase at 1 uM after 24 hrs by propidium iodide staining based flow cytometric analysis (reference value: 29%); format: functional
BGC-823 = assay: Cytotoxicity against human BGC-823 cells assessed as reduction in cell viability after 72 hrs by Cell Titer-Glo assay; format: functional, cell-based; conditions: BGC-823, 72 h; outline: as §2
HCT-116 [7] = assay: Cytotoxicity against human HCT-116 cells assessed as reduction in cell viability after 72 hrs by Cell Titer-Glo assay; format: functional, cell-based; conditions: HCT-116, 72 h; outline: as §2
[8] = biological target: T2, Proteasome Macropain subunit MB1 (Homo sapiens, UniProt P28074); assay: Inhibition of chymotrypsin-like activity of human 20S proteasome beta5 subunit using Suc-LLVY-Glo as substrate incubated for 2 hrs followed by substrate addition and measured for 10 mins by bioluminescent assay
T2 sequence (P28074 whole entry): T1 sequence (whole entry)
Outline: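 Human constitutive 20S proteasome (1 μg/mL) was combined with compound serially diluted in 10 mM HEPES pH 7.6, with final DMSO 1% (v/v). After 2 h at 25 °C, Suc-LLVY-Glo (CT-L), Z-LRR-Glo (T-L) or Z-nLPnLD-Glo (C-L) reagent was added. Luminescence was read over 10 min, and IC50 was taken from inhibition rates.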

HEK293 = assay: Cytotoxicity against human HEK293 cells assessed as reduction in cell viability after 72 hrs by Cell Titer-Glo assay; format: cell-based; conditions: HEK293, 72 h; outline: as §2
[9] = biological target: T1, Proteasome Macropain subunit MB1 (Homo sapiens); assay: Reversible inhibition of human 20S proteasome beta5 subunit assessed as residual enzyme activity using Suc-LLVY-Glo as substrate preincubated for 2 hrs followed by compound washout and further incubated for 4 hrs followed by substrate addition and measured after 10 mins by bioluminescent assay relative to control
Outline: (§4)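 Human 20S proteasome (8 μg/mL) was pre-incubated with inhibitor for 2 h at 25 °C. Samples were then washed five times in assay buffer on 100 kDa cut-off centrifugal filters (14,000 g, 5 min each) and recovered. After a further 4 h at 25 °C, Suc-LLVY-Glo was added and luminescence was read after 10 min. Unwashed samples held an extra 4 h served as the standard.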

[10] = Volume of distribution at steady state in Sprague-Dawley rat at 5 mg/kg, iv measured up to 48 hrs by LC-MS/MS analysis; format: ADME, organism-based; conditions: in vivo, read-out: Vdss; outline: as §3
[11] = biological target: T1, Proteasome Macropain subunit MB1 (Homo sapiens); assay: Binding affinity to immobilized human 20S proteasome beta 5 subunit assessed as dissociation rate constant by SPR analysis; outline: as §1
HCT-116 [12] = assay: Cell cycle arrest in human HCT-116 cells assessed as accumulation at G2/M phase at 1 uM after 24 hrs by propidium iodide staining based flow cytometric analysis (reference value: 21%); format: functional
[13] = Half life in Sprague-Dawley rat at 5 mg/kg, iv measured up to 48 hrs by LC-MS/MS analysis; format: ADME, organism-based; conditions: in vivo; outline: as §3
[14] = Cytotoxicity against human PC3M1E8 cells assessed as reduction in cell viability after 72 hrs by Cell Titer-Glo assay; format: functional, cell-based; conditions: PC3M1E8, 72 h; outline: as §2
[15] = Cmax in Sprague-Dawley rat at 5 mg/kg, iv measured up to 48 hrs by LC-MS/MS analysis; format: ADME, organism-based; design: route intravenous, dose 5 mg/kg, time <=48; conditions: in vivo; outline: as §3
[16] = biological target: T2, Proteasome Macropain subunit MB1; assay: Binding affinity to immobilized human 20S proteasome beta 5 subunit by SPR analysis
Outline: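 SPR used purified human 20S proteasome coupled to a CM5 chip. Analytes were 2-fold series from 25 to 1.56 μM in PBS-P running buffer (pH 7.4, 0.05% P20) with 5% DMSO, flowed at 30 μL/min with 60 s association and 60 s dissociation. Data were normalized by molecular weight and fitted to a 1:1 Langmuir model; KD is from the rate constants.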

[17] = biological target: T1, Proteasome Macropain subunit MB1 (Homo sapiens); assay: Covalent binding affinity to human 20S proteasome beta5 subunit assessed as methyl hemi-ketal formation using H2O-CH3CN as mobile phase by HPLC analysis
A549 = assay: Cytotoxicity against human A549 cells assessed as reduction in cell viability after 72 hrs by Cell Titer-Glo assay; format: functional, cell-based; conditions: A549, 72 h; outline: as §2
HCT-116 [18] = assay: Cell cycle arrest in human HCT-116 cells assessed as accumulation at S phase at 1 uM after 24 hrs by propidium iodide staining based flow cytometric analysis (reference value: 50%); format: functional
[19] = Clearance in Sprague-Dawley rat at 5 mg/kg, iv measured up to 48 hrs by LC-MS/MS analysis; format: ADME, organism-based; conditions: in vivo; outline: as §3
HT-29 = assay: Cytotoxicity against human HT-29 cells assessed as reduction in cell viability after 72 hrs by Cell Titer-Glo assay; format: functional, cell-based; conditions: HT-29, 72 h; outline: as §2
[20] = Toxicity in BALB/c athymic nude mouse xenografted with human HCT-116 cells assessed as reduction in body weight at 10 mg/kg, iv administered twice a week for 28 days; format: organism-based; conditions: in vivo, 672 h, time 28 day
Outline: (§5)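 Male nude mice had 1 × 10^7 HCT-116 cells in serum-free RPMI 1640 implanted subcutaneously in the right flank. At ~300 mm³ (about day 10) they were randomized, n=3/group. Dosing was by tail vein twice weekly (D1/D4) for four weeks: 10 mg/kg in 8% ethanol/2% Tween 80/90% water, or 5 mg/kg in 10% sulfobutylether-β-cyclodextrin, 10 mmol/L citrate pH 3.5. Caliper volume (length × width²)/2 and body weight were measured twice weekly.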

[21] = MRT in Sprague-Dawley rat at 5 mg/kg, iv measured up to 48 hrs by LC-MS/MS analysis; format: ADME, organism-based; conditions: in vivo; outline: as §3
HCT-116 [22] = assay: Antitumour activity against human HCT-116 cells xenografted in BALB/c athymic nude mouse assessed as reduction in tumour growth at 5 mg/kg, iv administered twice a week for 28 days by caliper analysis; format: functional, organism-based; conditions: time 28.0 day; outline: as §5
[23] = Clearance in Sprague-Dawley rat at 4 mg/kg, iv measured up to 48 hrs by LC-MS/MS analysis; conditions: in vivo
[24] = biological target: T1, Proteasome Macropain subunit MB1 (Homo sapiens); assay: Irreversible inhibition of human 20S proteasome beta5 subunit assessed as residual enzyme activity using Suc-LLVY-Glo as substrate preincubated for 2 hrs followed by compound washout and further incubated for 4 hrs followed by substrate addition and measured after 10 mins by bioluminescent assay relative to control; outline: as §4
[25] = Half life in Sprague-Dawley rat at 4 mg/kg, iv measured up to 48 hrs by LC-MS/MS analysis; conditions: in vivo
[26] = Cmax in Sprague-Dawley rat at 4 mg/kg, iv measured up to 48 hrs by LC-MS/MS analysis; format: ADME, organism-based; design: route intravenous, dose 4 mg/kg, time <=48; conditions: in vivo
in vivo = conditions: Sprague-Dawley, rat, iv, 4 mg/kg
[27] = Volume of distribution at steady state in Sprague-Dawley rat at 4 mg/kg, iv measured up to 48 hrs by LC-MS/MS analysis; conditions: in vivo
[28] = Toxicity in BALB/c athymic nude mouse xenografted with human HCT-116 cells assessed as reduction in body weight at 5 mg/kg, iv administered twice a week for 28 days; format: organism-based; conditions: in vivo, 672 h, time 28 day; outline: as §5

COC[C@H](NC(=O)[C@H](CC(=O)NCC(C)(C)C)NS(=O)(=O)c1ccc(C)cc1)C(=O)N[C@@H](CC(C)C)C(=O)c1ccco1
Ka [1]: 4210 M⁻¹ s⁻¹ | Activity [2]: 27% | pIC50 (A-375): 6.06 | Activity [3]: inactive | inhibition [4]: > 50% | pIC50 (HeLa): 6.17 | AUC(0-t) at 48 h [5]: 680 ng·h/mL | Activity (HCT-116 [6]): 9% | pIC50 (BGC-823): 6.11 | pIC50 (HCT-116 [7]): 6.55 | pIC50 [8]: 6.74 | pIC50 (HEK293): < 4.30 | Activity [9]: < 30% | Vd [10]: 0.66 L/kg | Kdiss [11]: 0.0192 s⁻¹ | Activity (HCT-116 [12]): 77% | half-life [13]: 13.8 min | pIC50 [14]: 6.24 | Cmax [15]: 2010 ng/mL | pKd [16]: 5.32 | Activity [17]: inactive | pIC50 (A549): 5.89 | Activity (HCT-116 [18]): 14% | clearance [19]: 33.3 mL/min/kg | pIC50 (HT-29): 6.14 | Activity [20]: Non-Toxic | MRT [21]: 20.2 min

CC(C)C[C@H](NC(=O)[C@H](CCc1ccccc1)NC(=O)CN1CCOCC1)C(=O)N[C@@H](Cc1ccccc1)C(=O)N[C@@H](CC(C)C)C(=O)[C@@]1(C)CO1 [CARFILZOMIB]
Activity [3]: Active | Activity (HCT-116 [22]): Active | clearance at 48 h [23]: 195 mL/min/kg | Activity [24]: 10% | half-life at 48 h [25]: 17 min | Cmax [26]: 27800 ng/mL | AUC(0-t) at 48 h (in vivo): 343 ng·h/mL | Vd at 48 h [27]: 0.3 L/kg | Activity [28]: Non-Toxic

— ChEMBL document CHEMBL4680218, “Design and synthesis of tripeptidyl furylketones as selective inhibitors against the β5 subunit of human 20S proteasome” (Eur J Med Chem, 2020)
